Assay [1] addresses D(2) dopamine receptor (Rattus norvegicus, UniProt P61169). Description: Binding affinity towards dopamine receptor D2 using as [3H]-spiperone radioligand. A digest of the protocol: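 Rat striatal membranes washed in 50 mM Tris-HCl pH 7.7, then resuspended in 50 mM Tris-HCl pH 7.1 with NaCl, KCl, CaCl2, MgCl2, ascorbate and 10 μM pargyline, preincubated 10 min at 37 °C. Incubated with [3H]spiperone (0.2 nM final) for 20 min at 37 °C, then filtered. IC50 read from concentration-inhibition curves.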

Assay [2] concerns Mus musculus. In words: Ability to inhibit apomorphine induced hyperactivity in mice after intraperitoneal administration. The settings on record: ip. The assay is classed as functional. The method, boiled down:
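Male mice in groups of three, dosed ip 1 h before apomorphine HCl 0.5 mg/kg sc. Motor activity counted for 20 min right after apomorphine.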

Assay [3] relates to Dopamine receptor (Mus musculus). In words: Inhibitory effects on the hyperactivity against dopamine receptor after peroral administration.

Our source for the Ki and ED50 values is ChEMBL document CHEMBL1125868, “Antidopaminergic effects of the stereoisomers of N-[(1-alkyl-2- pyrrolidinyl)methyl]-5-sulfamoylbenzamides and -2,3-dihydrobenzofuran-7-carboxamides” (J Med Chem, 1991).

Chain of D(2) dopamine receptor (P61169 whole entry): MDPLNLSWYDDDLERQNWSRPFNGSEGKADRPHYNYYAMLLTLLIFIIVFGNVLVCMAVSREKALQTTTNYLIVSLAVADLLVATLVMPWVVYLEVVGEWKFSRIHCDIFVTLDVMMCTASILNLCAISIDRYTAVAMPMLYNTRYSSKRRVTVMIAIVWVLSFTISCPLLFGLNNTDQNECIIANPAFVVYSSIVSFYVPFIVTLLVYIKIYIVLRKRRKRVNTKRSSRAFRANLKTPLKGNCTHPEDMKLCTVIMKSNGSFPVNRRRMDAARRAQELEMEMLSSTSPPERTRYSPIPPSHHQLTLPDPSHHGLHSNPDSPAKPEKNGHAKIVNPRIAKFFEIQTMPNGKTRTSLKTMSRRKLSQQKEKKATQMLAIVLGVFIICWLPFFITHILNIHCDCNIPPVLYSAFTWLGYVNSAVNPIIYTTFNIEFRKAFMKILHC

The molecule `CCCCCCN1CCC[C@@H]1CNC(=O)c1cc(S(N)(=O)=O)cc2c1O[C@@H](C)C2` had a Ki in assay [1] of 6.7 nM. The molecule also had an ED50 in assay [2] of 12.2 mg/kg.

With `CCCCCCN1CCC[C@@H]1CNC(=O)c1cc(S(N)(=O)=O)ccc1OC`, the 50% effective dose (ED50) in assay [3] worked out at 65 mg/kg; in assay [2] it was 28.2 mg/kg. The molecule further yielded a Ki in assay [1] of 59 nM.

With `CCN1CCC[C@@H]1CNC(=O)c1cc(S(N)(=O)=O)cc2c1O[C@@H](C)C2`, the ED50 in assay [3] was found to be 419 mg/kg; in assay [2], 71.7 mg/kg. In assay [1], this molecule registered a Ki of 400 nM.

As to `CCCCN1CCC[C@@H]1CNC(=O)c1cc(S(N)(=O)=O)ccc1OC`, the ED50 in assay [3] came out at 184 mg/kg; in assay [2] it was 92.3 mg/kg. This molecule also yielded a Ki in assay [1] of 230 nM.

As to `CCN1CCC[C@H]1CNC(=O)c1cc(S(N)(=O)=O)cc2c1O[C@@H](C)C2`, the ED50 in assay [3] was 60.3 mg/kg; in assay [2], 5.7 mg/kg. Moreover, the Ki in assay [1] was 9.6 nM.

In the case of `CCN1CCC[C@H]1CNC(=O)c1cc(S(N)(=O)=O)cc2c1O[C@H](C)C2`, the ED50 turned out to be 87.3 mg/kg in assay [3] and 11 mg/kg in assay [2]. The molecule further gave a Ki in assay [1] of 21 nM.

As to `CCN1CCC[C@@H]1CNC(=O)c1cc(S(N)(=O)=O)ccc1OC`, the ED50 in assay [2] was more than 250 mg/kg.

Regarding `CCCCN1CCC[C@H]1CNC(=O)c1cc(S(N)(=O)=O)cc2c1O[C@H](C)C2`, the affinity in assay [1] corresponds to a Ki of 210 nM. The ED50 in assay [2] turned out to be 72.1 mg/kg.

`CCCCN1CCC[C@@H]1CNC(=O)c1cc(S(N)(=O)=O)cc2c1O[C@H](C)C2`: it took a dose of 11.6 mg/kg to reach the 50% effect level in assay [2] (ED50).

`CCN1CCC[C@H]1CNC(=O)c1cc(S(N)(=O)=O)ccc1OC` [LEVOSULPIRIDE] had an ED50 in assay [2] of 9.3 mg/kg.

On to `CCCCN1CCC[C@H]1CNC(=O)c1cc(S(N)(=O)=O)cc2c1O[C@@H](C)C2`, for which the Ki in assay [1] was found to be 95 nM. In assay [2], the ED50 came out at 38.8 mg/kg.

With `CCCCCCN1CCC[C@H]1CNC(=O)c1cc(S(N)(=O)=O)ccc1OC`, the ED50 in assay [3] and in assay [2] was more than 100 mg/kg each time. For the same molecule, the Ki in assay [1] was determined as 1400 nM.

For the molecule `CCCCCCN1CCC[C@H]1CNC(=O)c1cc(S(N)(=O)=O)cc2c1O[C@@H](C)C2`, in assay [2], the ED50 was more than 100 mg/kg.

In turn, `CCCCN1CCC[C@@H]1CNC(=O)c1cc(S(N)(=O)=O)cc2c1O[C@@H](C)C2` yielded a Ki in assay [1] of 9.4 nM. Further, the 50% effect level in assay [2] (ED50) was put at a dose of 3.7 mg/kg.

For the molecule `CCN1CCC[C@@H]1CNC(=O)c1cc(S(N)(=O)=O)cc2c1O[C@H](C)C2`, the Ki in assay [1] is 650 nM. The 50% effect level in assay [2] (ED50) was put at a dose of 145 mg/kg.

Turning to `CCCCN1CCC[C@H]1CNC(=O)c1cc(S(N)(=O)=O)ccc1OC`, the ED50 in assay [3] is 135 mg/kg; in assay [2], 49.2 mg/kg. The molecule also showed a Ki in assay [1] of 51 nM.
